High-throughput results (PubChem BioAssay)
Only some compounds are listed: those with a hit (about 4.1% of all), similar ones and a draw of the others.
Autophagy HCS = autophagy modulators in MEF cells, primary screen, imaging, high-content, MEF GFP-LC3. MEF GFP-LC3 puncta imaging; test concentration mostly 10 µM. AID 463193, 2010. calls only at 10 µM (by protocol). hit rate 0.98% among 190,000;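 active = percentage of spot-positive cells more than 3 SD above its plate mean, without a fluorescence outlier flag or 80% toxicity; inconclusive = no clear call, values can overlap the other calls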
Dynein transport = inhibitors of GR-EGFP nuclear translocation, primary screen, dynein cargo transport inhibitor project, imaging, high-content, 3617.4 mouse cells | AID 1381, 2008 | z-score, hits read low | test concentration mostly 20 µM; stimulated with dexamethasone, 1 µM; hits give low values | hit rate 0.47% among 220,000;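 active = plate z-score of nuclear minus cytoplasmic receptor signal below a set negative limit, without overly bright fluorescence or cell loss, cut at about -3.5 in these data, passing the limit was not always enough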;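 also: z-score of nuclear minus cytoplasmic ring GR-EGFP intensity difference per well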
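Buffer or medium: Induction medium lacking tetracycline, stripped serum | Also added: Dexamethasone agonist, 1.0 µM final, for 30 min | Timing: 48 h induction, 1 h compound, 30 min dex at 37 °C | Detection: Formaldehyde fixation, Hoechst nuclear stain, 10x automated fluorescence imaging | Measure: Nuclear versus cytoplasmic GR-EGFP signal, averaged per well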
Redox H2O2 prof = compounds producing H2O2 with reducing agent – biochemical, NIH compound library profiling, artefact control for MLSCN library redox annotation, primary screen | DTT-dependent redox cycling H2O2, phenol red/HRP absorbance; 100% = 100 µM peroxide control, 0% = buffer | activation, % at 10 µM | hit rate 0.03% among 200,000 | AID 878, 2007;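 active = activation of at least 50% relative to the plate's high and low controls in the primary single-dose screen; inactive = activation below 50%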;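 also: compound incubated with DTT at 0.8 mM final as the reducing agent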
ROMK mod = ROMK potassium channel modulators, primary screen, cell-based, thallium flux, MLSMR library; ATP-sensitive inward rectifier potassium channel 1 (Homo sapiens), P48048; Tet-inducible ROMK, thallium flux fluorescence; actives lie on both sides; B-score at 10 µM; hit rate 2% among 130,000; AID 1918, 2009;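 active = signal ratio slope over the read window, or its plate-corrected B-score, at least 3 SD from the plate mean, either direction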;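 also: B-score of the F/F0 ratio slope over 7 to 12 s after thallium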
KCC2 mod = KCC2 cotransporter modulators, thallium flux, primary screen, cell-based, HEK293 KCC2, FluoZin-2 fluorescence, MLSMR; KCC2 cells, thallium flux FluoZin-2 fluorescence; AID 1456, 2008; Solute carrier family 12 member 5 (Homo sapiens), Q9H2X9; B-score of Tl+ flux slope (higher = more flux/activation; lower = inhibition) at 10 µM; hit rate 2.2% among 190,000;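 active = thallium flux slope and its plate-corrected score both differing from the plate sample mean at a set confidence after two filtering rounds, in either direction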;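 also: slope of fluorescence scaled to starting intensity during 10 to 20 s after thallium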
Target sequence (Q9H2X9 whole entry, looked up): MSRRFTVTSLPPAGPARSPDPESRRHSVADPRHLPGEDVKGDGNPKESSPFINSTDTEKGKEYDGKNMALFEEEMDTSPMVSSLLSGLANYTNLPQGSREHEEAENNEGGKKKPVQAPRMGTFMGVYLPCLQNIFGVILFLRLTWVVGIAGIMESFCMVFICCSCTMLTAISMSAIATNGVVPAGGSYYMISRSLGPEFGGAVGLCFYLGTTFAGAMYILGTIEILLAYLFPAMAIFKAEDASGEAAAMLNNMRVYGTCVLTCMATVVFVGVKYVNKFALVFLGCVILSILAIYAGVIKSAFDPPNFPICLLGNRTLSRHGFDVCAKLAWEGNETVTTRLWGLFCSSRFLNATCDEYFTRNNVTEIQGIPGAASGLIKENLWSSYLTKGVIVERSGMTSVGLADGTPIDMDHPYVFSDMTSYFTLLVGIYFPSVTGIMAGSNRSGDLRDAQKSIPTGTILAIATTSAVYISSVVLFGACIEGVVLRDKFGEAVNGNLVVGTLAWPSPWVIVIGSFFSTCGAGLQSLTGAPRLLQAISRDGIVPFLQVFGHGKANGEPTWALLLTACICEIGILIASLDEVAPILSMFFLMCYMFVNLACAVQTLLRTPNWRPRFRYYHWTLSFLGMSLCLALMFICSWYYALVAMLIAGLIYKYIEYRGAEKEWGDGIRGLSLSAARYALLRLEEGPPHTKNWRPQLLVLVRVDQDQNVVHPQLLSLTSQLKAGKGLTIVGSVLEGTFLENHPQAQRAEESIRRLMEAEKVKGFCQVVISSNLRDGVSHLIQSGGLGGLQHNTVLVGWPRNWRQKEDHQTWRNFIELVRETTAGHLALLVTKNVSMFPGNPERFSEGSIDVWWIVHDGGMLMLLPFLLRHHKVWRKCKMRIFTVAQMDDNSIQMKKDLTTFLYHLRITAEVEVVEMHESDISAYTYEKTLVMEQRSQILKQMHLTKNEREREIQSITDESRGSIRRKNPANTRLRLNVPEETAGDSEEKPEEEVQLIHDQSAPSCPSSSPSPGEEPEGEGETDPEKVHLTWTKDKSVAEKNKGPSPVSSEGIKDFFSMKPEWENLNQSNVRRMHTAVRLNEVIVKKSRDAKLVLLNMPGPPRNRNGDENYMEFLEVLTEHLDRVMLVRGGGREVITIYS
Dynein confirm = dynein cargo transport inhibitors, GR-EGFP translocation, confirmation, imaging, high-content imaging, GR-EGFP cells; shares compounds with Dynein transport; 3617.4 GR-EGFP nuclear translocation imaging, dexamethasone-induced; calls only at 20 µM; hit rate 69% among 1,000;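 active = inhibition of receptor movement into the nucleus at or above a set limit in both runs, with normal cell brightness and cell count; inconclusive = limit reached in only one run, brightness and count normal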;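 also: dexamethasone at 1 µM final in well for 30 min; nuclear minus cytoplasmic GR-EGFP mean intensity difference in channel 2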
Each line names hits and unclear results; the compound was inactive in the other large screens (follow-up assays come after a bar, where shown).

Cc1ccc(SC(=O)c2c([N+](=O)[O-])c(C)nn2C)cc1	Dynein transport -4.2 (no result: Autophagy HCS, Redox H2O2 prof) | Dynein confirm active
COc1ccccc1NS(=O)(=O)c1ccc(O)c(C(=O)OCC(=O)N2c3ccccc3CC2C)c1 (stereo unspecified)	none
C=CCOc1cccc(NC(=O)c2ccccc2SC)c1	none
CC(C)CCC(CC(C)O)C(=O)NNC(=S)Nc1ccccc1 (stereo unspecified)	none (no result: Autophagy HCS, Redox H2O2 prof, ROMK mod)
CC(=O)NCCNC(=O)c1ccc(Sc2ccccc2)c([N+](=O)[O-])c1	none
Nc1c(C(=O)Nc2ccc(F)cc2)sc(=S)n1-c1ccccc1F	none
COc1ccccc1N1CCN(CC(=O)Nc2ccc(-n3cnnn3)cc2)CC1	none
Cc1ccc2nc(SCC(=O)Nc3ccc(C(N)=O)cc3)[nH]c2c1	Dynein transport -6.7 | Dynein confirm inactive
N#CC12COC3(CCCCC3C1(C#N)C#N)OC2=N (stereo unspecified)	Dynein transport -5 (no result: Autophagy HCS, Redox H2O2 prof, ROMK mod) | Dynein confirm active
O=c1c(Cl)c(Cl)cnn1Cc1ccc(F)cc1	Dynein transport -4.9 | Dynein confirm active
CC(=O)Oc1ccc(OC(C)=O)c(SCCCCCCl)c1	Dynein transport -4.6 | Dynein confirm active
O=C(Cn1ncc(Cl)c(Cl)c1=O)c1ccc(Cl)cc1	Dynein transport -4 (no result: ROMK mod) | Dynein confirm inactive
O=C(CCl)N(Cc1ccccc1)c1ccccc1	Dynein transport -5.3 | Dynein confirm active
COc1ccccc1C1CC(c2ccccc2)=NN1C(=S)Nc1ccccc1 (stereo unspecified)	none
Cn1c(=O)cc(SCC(=O)N2CCN(c3ccccc3)CC2)c2ccccc21	none (no result: ROMK mod, KCC2 mod)
Oc1ccc(-c2csc(-c3cccnc3)n2)cc1O	none (no result: Autophagy HCS, Redox H2O2 prof, ROMK mod, KCC2 mod)
CCOC(=O)c1c(-c2ccc(C)o2)csc1NC(=O)CN1CCCCC1	Dynein transport -4.6 | Dynein confirm inactive
Clc1ccc(-c2c[n+](Cc3cccc(Cl)c3)c3n2CCC3)cc1	none
Cn1cnnc1SCC(=O)NN(c1ccccc1)c1ccccc1	none
Cc1cccc(N(Cc2ccccc2)C(=O)CCl)c1	Autophagy HCS inconclusive, Dynein transport -5.7 | Dynein confirm active
CNC(=S)N/N=C/c1ccccc1Cl	none
O=C1ON=C(c2ccccc2)/C1=C/c1ccc(-c2ccccc2[N+](=O)[O-])o1	Dynein transport -5.9 | Dynein confirm active
N#C/C(=C\c1sc(N2CCOCC2)nc1-c1ccccc1)C(=O)Nc1cccc2ccccc12	Autophagy HCS active (no result: ROMK mod) | Dynein confirm inconclusive
O=C(CCl)Nc1cc(SCC(O)CO)cc([N+](=O)[O-])c1 (stereo unspecified)	Autophagy HCS active, Dynein transport -5.9 | Dynein confirm active
c1coc(CNc2c3c(nc4ncnn24)CCC3)c1	none
C=CCn1c(C)cc(C(=O)Cn2ncc(Cl)c(Cl)c2=O)c1C	Dynein transport -4.6 | Dynein confirm active
O=C(CC1Sc2ncnn2C1=O)Nc1ccc(Br)cc1 (stereo unspecified)	Dynein transport -3.6 (no result: ROMK mod) | Dynein confirm inactive
C/C(CCc1oc2c(Br)cc(Br)cc2c1-c1ccc(C)o1)=N\O	Dynein transport -4.1 | Dynein confirm inactive
COC(=O)NC(=C(Cl)Cl)S(=O)(=O)c1ccccc1	Dynein transport -5.8 | Dynein confirm active
COc1ccccc1C(=O)NCCc1c(C)[nH]c2c(C)ccc(F)c12	none
Cc1ccc(-n2nnnc2C(Cl)c2nnnn2-c2ccc(C)cc2)cc1	Dynein transport -4.2 (no result: ROMK mod) | Dynein confirm active
O=C(COC(=O)CCSc1ccccc1)NCc1ccccc1	none
CCn1c(C)nc2cc(C(=O)N/N=C/c3ccc(N4CCOCC4)cc3)ccc21	none
O=[N+]([O-])c1cc([N+](=O)[O-])c2cccnc2c1Oc1ccccc1O	Dynein transport -4.4 (no result: ROMK mod) | Dynein confirm active
CCOC(=O)c1cc(NC(=O)Nc2nccs2)c(C)nc1C	none
CC1=CC(C)(C)Nc2ccc(OC(=O)c3cccnc3)cc21	Dynein transport -3.6 | Dynein confirm inactive
C=CCN(CC=C)CCOc1cccc(Oc2ccccc2)c1	none
O=C(Cn1cc([N+](=O)[O-])cn1)Nc1cccnc1	none
COc1cc(/C=C/c2nc3ccc([N+](=O)[O-])cc3s2)ccc1OCC(=O)O	none (no result: Autophagy HCS, Redox H2O2 prof, ROMK mod)
Cn1c(=O)c2c(nc(Sc3ncnn3CC(=O)NC3CCCCC3)n2C)n(C)c1=O	none (no result: Autophagy HCS, Redox H2O2 prof)
Cc1ccc(NC(=O)CN(C)C(=O)Cn2ncc(Cl)c(Cl)c2=O)cc1	Dynein transport -6.3 (no result: ROMK mod) | Dynein confirm active
O=S(=O)(CCN(CCS(=O)(=O)C(F)(F)F)CC1CCCO1)C(F)(F)F (stereo unspecified)	Dynein transport -4.1 (no result: ROMK mod) | Dynein confirm inconclusive
Cc1cc(Br)ccc1OCCCCN1CCCCC1	none
Cn1c(=O)oc2cc(S(=O)(=O)Nc3ccc4c(c3)OCCO4)ccc21	none | Dynein confirm inactive
O=C1c2ccccc2C(=O)N1CCOc1ccccc1	none (no result: ROMK mod)
Cn1ncc(S(=O)(=O)Cc2ccccc2)c(Cl)c1=O	Dynein transport -5.2 (no result: Autophagy HCS, Redox H2O2 prof, ROMK mod) | Dynein confirm active
CC(C)Cc1nc2oc3c(Cl)ncnc3c2c2c1CCCC2	Dynein transport -5.7 (no result: Autophagy HCS, Redox H2O2 prof, ROMK mod) | Dynein confirm active
Fc1ccc(/C=N/NC(=S)Nc2cccnc2)cc1	none
Cc1nc([N+](=O)[O-])c(Br)n1CC(=O)c1ccc(Br)cc1	Dynein transport -4.3 | Dynein confirm active
CC(=O)NC(NC(=S)N1CCCCCC1)C(Cl)(Cl)Cl (stereo unspecified)	none
COCCN1C(=O)c2ccc(C(=O)Nc3nccs3)cc2C1=O	none
CCC1Oc2ccc(C)cc2N(CC(=O)N(Cc2cccnc2)Cc2ccc(C)o2)C1=O (stereo unspecified)	Dynein transport -3.7 (no result: ROMK mod) | Dynein confirm inconclusive
CC1CCN(C(=O)CSc2nc(N)c3c4c(sc3n2)CN(C)CC4)CC1	none (no result: ROMK mod)
CCOC(=O)c1c(NC(=O)/C=C\C(=O)O)sc(C)c1-c1ccccc1	Dynein transport -3.5 | Dynein confirm active
COc1ncnc2c1oc1nc(CC(C)C)c3c(c12)CCCC3	none (no result: KCC2 mod)
O=C(/C=C/c1ccccc1)/C=C/c1ccccc1	Dynein transport -7 | Dynein confirm active
